Experimental findings from ChEMBL document CHEMBL4513216, “Probing the Open Global Health Chemical Diversity Library for Multistage-Active Starting Points for Next-Generation Antimalarials” (ACS Infect Dis, 2020) are described below.

Structures are written as SMILES.

The nature of the data set: Toxicity liver stage against HepG2, at 10uM. Set-up: test concentration 10 uM, cell line HepG2-A16-CD81EGFP. In kind it is cell-based. Particulars: human, HepG2-A16-CD81EGFP cells; read-out: INHIBITION
A digest of the protocol:
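Uninfected HepG2-A16-CD81EGFP cells, 3 × 10^3 per well, 1536-well, plated on prespotted compound at 10 μM final, parasite-free screening media added to match infected plates; puromycin 10 μM positive, DMSO 0.5% negative; run in parallel with 48 h PbLuc assay at 37 °C, 5% CO2; viability by CellTiter-Glo luminescence, normalized to controls.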
As to `Cc1ccc(CN2CCC3(CCCN3C(=O)C(C)C)CC2)o1`, the cytotoxicity at 10 µM is -5.9%.

With `CCOCC1CN(C(=O)c2ccco2)Cc2cnn(C)c21` (stereo unspecified), the cytotoxicity at 10 µM was 6.14%.

`Cc1ccc(C(=O)NCC2Cc3ccccc3O2)cc1S(C)(=O)=O` (stereo unspecified): the cytotoxicity at 10 µM was found to be 1.05%.

For the molecule `COC[C@@]12CCO[C@@H]1CCN(C(=O)C1CCSCC1)C2`, the cytotoxicity at 10 µM was -104%.

On to `Cc1ccc(NC(=O)CNc2ccccc2C(N)=O)c(C)c1`, for which the cytotoxicity at 10 µM is 1.15%.

In the case of `Cc1ccc(N2CCCC3(CCN(C(=O)CC(F)(F)F)C3)C2)nn1` (stereo unspecified), the cytotoxicity at 10 µM is -108%.

Consider `CSCCC1c2nc[nH]c2CCN1Cc1cc(Cl)ccc1O` (stereo unspecified), for which the cytotoxicity at 10 µM came to 23.3%.

As for `Cc1nc(C)n(CC2CCCN2CC(=O)Nc2cccnc2)n1` (stereo unspecified), the cytotoxicity at 10 µM stood at 2.04%.

For the molecule `Cc1cc(C(=O)Nc2n[nH]c(C3CC3)n2)c2c(C)noc2n1`, the cytotoxicity at 10 µM was -1.86%.

Consider `Cc1nc(C)n(CC2CCCCN2Cc2nc3ccccc3o2)n1` (stereo unspecified), for which the cytotoxicity at 10 µM was -6.8%.

As to `COc1ccc2c3c1CN(C(=O)N(C)C)CC3=CC(C)(C)CO2`, the cytotoxicity at 10 µM came out at 5.21%.

With `Cc1nn(C)c(Cl)c1CNCc1cccnc1N1CCOCC1`, the cytotoxicity at 10 µM was -4.17%.

`O=C1N(CC2CC2)C(c2c[nH]nc2-c2cccnc2)NC12CCCC2` (stereo unspecified): the cytotoxicity at 10 µM is -2.16%.

On to `COc1c(C2CCCN2CC(=O)NCc2ccccn2)c(C)nn1C` (stereo unspecified), for which the cytotoxicity at 10 µM is -0.671%.

As to `O=C(N1CCC(O)(C(F)(F)F)C1)C1(c2cccc(Cl)c2)CC1` (stereo unspecified), the cytotoxicity at 10 µM was -2.72%.

Turning to `Cc1ccc(Oc2cc(CN)ccn2)cc1C`, the cytotoxicity at 10 µM was -0.578%.

For `CNC(=O)c1nn(C)cc1NC(=O)C(C)n1ncc(Cl)c1C` (stereo unspecified), the cytotoxicity at 10 µM turned out to be 8.77%.

On to `Cc1cc2cc(C(=O)N3CCN(CCO)[C@@H]4CS(=O)(=O)C[C@@H]43)ccc2o1`, for which the cytotoxicity at 10 µM was -0.357%.

As for `CC(C)n1ccnc1CN1CCCC1c1cccc(-n2ccnc2)n1` (stereo unspecified), the cytotoxicity at 10 µM is -25.1%.

`Cc1nn(C)c(C)c1CN(C(=O)c1cnc(O)cn1)C(C)C`: the cytotoxicity at 10 µM is 2.62%.

As for `CC(=O)Nc1ccc(CCC2(NC(=O)C3CCCO3)CCCCC2)cn1` (stereo unspecified), the cytotoxicity at 10 µM is 1.6%.

Take `Cc1cc(NC(=O)CN2CCCC2Cn2nc(C)nc2C)n(C)n1` (stereo unspecified): the cytotoxicity at 10 µM is -2.49%.

Take `CN(C)c1nc2cn(C3CCSCC3)c(=O)c-2c[nH]1`: the cytotoxicity at 10 µM stood at 8.56%.

For the molecule `N#Cc1ccccc1N1CCCN(CC(=O)Nc2ccccc2Cl)CC1`, the cytotoxicity at 10 µM was determined as 1.11%.

For the molecule `Cn1c(N)nnc1SCc1ccc(Cl)cc1Br`, the cytotoxicity at 10 µM worked out at 1.48%.

`CN(CCCc1cnn(C)c1)C(=O)C1CCN(C(=O)C2CCC2)CC1`: the cytotoxicity at 10 µM is -11.6%.

With `Cc1ccccc1CN1C[C@@H](C(=O)N2CCCCO2)C[C@H]2OCC[C@H]21`, the cytotoxicity at 10 µM is -68.5%.

In the case of `Cc1occc1C(=O)N1CCC2(CC1)CN(c1ccccn1)CCO2`, the cytotoxicity at 10 µM was -75.6%.

Regarding `Cc1ccccc1CN(Cc1ccncc1)CC(C)C`, the cytotoxicity at 10 µM was 11.9%.

As for `CC(C)c1nsc(N2CCCOCC2)n1`, the cytotoxicity at 10 µM is -7.86%.

`CN(Cc1ccncc1)C1CCC[C@@H]2CN(c3ncccn3)C[C@H]12` (stereo partly specified): the cytotoxicity at 10 µM is -3.21%.

Consider `Cc1cc(C(=O)Nc2cc(C3CC3)n[nH]2)c2c(C)nn(C)c2n1`, for which the cytotoxicity at 10 µM was -2.14%.

Take `COc1ccccc1CC1CCN(C(=O)CCN2CCOC2=O)CC1`: the cytotoxicity at 10 µM was 3.76%.

Consider `Cc1ccc(-c2nc(CCNC(=O)C3CC(=O)N(C)C3)cs2)cc1` (stereo unspecified), for which the cytotoxicity at 10 µM was -5.54%.

For the molecule `COCCn1cnc2ccc(NC(=O)c3ccc(OC)cc3)cc2c1=O`, the cytotoxicity at 10 µM was -6.78%.

As to `CCn1c(N)nc2cc(C(=O)N3Cc4ccccc4C3)cnc21`, the cytotoxicity at 10 µM was -8.51%.

`CC(C)c1cnc(CNc2c(F)cccc2-n2cccn2)o1`: the cytotoxicity at 10 µM is -6.07%.

On to `Cc1nc2c(c(NCCNC(=O)C(C)C)n1)Cc1ccccc1OC2`, for which the cytotoxicity at 10 µM amounted to 4.74%.

For the molecule `CCn1c(C2CCN(C(=O)c3cc(CC(C)C)no3)CC2)nn(C)c1=O`, the cytotoxicity at 10 µM was -2.51%.

Regarding `Cc1csc(N2CCN(Cc3nccn3C)CC2C)n1` (stereo unspecified), the cytotoxicity at 10 µM was -0.274%.

Consider `CCN1CC2(CC1=O)CN(C(C)=O)CCN(C(=O)NC)C2` (stereo unspecified), for which the cytotoxicity at 10 µM is -3.62%.

Turning to `CCC(C)(C)C(=O)N1CCN(C2=NCC(C)S2)CC1` (stereo unspecified), the cytotoxicity at 10 µM was -144%.

Consider `CSc1nccc(N2CCC3(CCCN(Cc4ccc(F)cc4)C3)C2)n1` (stereo unspecified), for which the cytotoxicity at 10 µM was 9.5%.

Consider `O=S(=O)(NCCc1cn2ccccc2n1)N1CCOCC1`, for which the cytotoxicity at 10 µM is -3.98%.

For the molecule `CC(C)N(Cc1c[nH]nc1-c1ccc2c(c1)OCO2)Cc1nccn1C`, the cytotoxicity at 10 µM is -7.8%.

For `Cc1cnn(CC2CCCN2Cc2nnc(C(C)C)o2)c1` (stereo unspecified), the cytotoxicity at 10 µM was -20.3%.

Turning to `CC(CN1CCCCCC1)NCc1nncn1C1CCCCC1` (stereo unspecified), the cytotoxicity at 10 µM was -5.59%.

In the case of `CCN1CC(C(=O)NCc2nn(CC)c3ccccc23)CCC1=O` (stereo unspecified), the cytotoxicity at 10 µM was -5.83%.

Turning to `COCCCSc1ccc(NCc2ccc(C)cn2)cc1`, the cytotoxicity at 10 µM came out at 15.8%.

Turning to `CCCOCC(=O)N1CCC2(CC1)c1nc[nH]c1CCN2S(C)(=O)=O`, the cytotoxicity at 10 µM was 3.22%.

As for `CC(C)c1noc(C(C)N2CCN(c3ccc(C#N)cn3)CC2)n1` (stereo unspecified), the cytotoxicity at 10 µM is -2.57%.

Turning to `c1ccc2c(c1)CN(c1ncnc3sc4c(c13)CCNC4)CCO2`, the cytotoxicity at 10 µM came to 5.08%.

Take `Cn1ccnc1C(=O)NCCS(=O)(=O)c1ccc(C(C)(C)C)cc1`: the cytotoxicity at 10 µM came out at 3.62%.

On to `CS(=O)(=O)NC1CCN(C(=O)NCc2ccccn2)CC1`, for which the cytotoxicity at 10 µM is -5.04%.

Regarding `Fc1ccc(CN2CCO[C@H]3[C@H](OCC4CC4)CC[C@@H]32)cc1`, the cytotoxicity at 10 µM is -5.34%.

As for `Cc1ccc(C)c(CN2CCCn3nc(CNS(C)(=O)=O)cc3C2)c1`, the cytotoxicity at 10 µM is -4.64%.

Regarding `COCC1CN(Cc2cnn(C)c2)Cc2nn(C)cc21` (stereo unspecified), the cytotoxicity at 10 µM is -82.8%.

Regarding `CC(C)Oc1ncccc1CNC(=O)N1CCC(n2cccc2)CC1`, the cytotoxicity at 10 µM amounted to 3.48%.

Consider `CN1CCN(Cc2cnc3n2CCN(C(=O)c2ccncc2)C3)CC1`, for which the cytotoxicity at 10 µM was -73.8%.

Take `CN(C(=O)Cc1ccc2c(c1)OCCO2)C1CCCC1`: the cytotoxicity at 10 µM was 9.66%.

Turning to `O=C(OCc1cc(=O)n2cc(Br)ccc2n1)c1ccc2c(c1)OCO2`, the cytotoxicity at 10 µM is -7.37%.

As for `Cc1ccccc1-n1c(O)cc(C)c(C#N)c1=O`, the cytotoxicity at 10 µM was -1.54%.

Regarding `O=C1CCC2(CCN(c3ncc(F)cn3)CC2)N1Cc1ccncc1`, the cytotoxicity at 10 µM stood at 5.02%.

Take `CN1CCN(C(=O)c2cc(-c3cnc(N4CCCC4)nc3)cn2C)CC1`: the cytotoxicity at 10 µM is -1.43%.

As for `CC(NC(=O)c1ccc(Cl)cc1)c1nnc(SCC(N)=O)n1C` (stereo unspecified), the cytotoxicity at 10 µM came to 6.27%.

For `CCCc1n[nH]c(C2CN(C(=O)c3cc4c(s3)CCC4)CCO2)n1` (stereo unspecified), the cytotoxicity at 10 µM is -10.1%.

As to `CC(C)CN1CC2(CCN(C(=O)C(O)c3cccc(Cl)c3)CC2)CC1=O` (stereo unspecified), the cytotoxicity at 10 µM was -1.45%.

Regarding `c1ccc(-c2cnc(CNCC3CCCN3c3cccnn3)o2)cc1` (stereo unspecified), the cytotoxicity at 10 µM is 1.56%.

As for `CC(C)N(C)C(=O)C1CCN(Cc2cc3c(cc2O)CCC3)CC1`, the cytotoxicity at 10 µM turned out to be 6.15%.

On to `Cc1nc[nH]c1CN1CCCC12CCN(c1nc3ccccc3s1)CC2`, for which the cytotoxicity at 10 µM was -0.369%.

Turning to `Cn1ccc(CN2CCC(CC(=O)NC3CCCC3)CC2)cc1=O`, the cytotoxicity at 10 µM was -16.8%.
